Source: PubChem (several laboratories)
A selection: hits, their analogues and other compounds. The true share with any hit is near 3.9%.
ANO1 block: mouse TMEM16A channel inhibition, primary screen. Q8BHY3. HEK293 TMEM16A/YFP iodide influx fluorescence, ionomycin. normalized B-score (activity score, 25-100; higher = stronger inhibition) at 10 µM. 310,000 compounds, 1.2% hits;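 active = ratio plate-corrected score three or more library SD toward inhibition, starting fluorescence score within five deviations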;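 note: score derived from kinetic fluorescence span divided by baseline fluorescence per well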
CRFBP-R2 agonist: CRF-BP/CRF-R2 complex agonism | HEK293 CRF-R2/CRF-BP, calcium dye fluorescence (FLIPR); percent of saturating CRF peptide response | activation, % at 13.2 µM | 350,000 compounds, 0.46% hits;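 active = activation of at least 50%, plus an integration ratio under a set limit after plate pattern correction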;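 note: plate controls were neutral control wells without compound for no effect and CRF at EC100 for full effect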
TAAR1 agonist: agonists of human TAAR1; Q96RJ0; CHO RD-HGA16 TAAR1, Fluo-8 calcium fluorescence; vehicle wells 0%, saturating PEA agonist 100%; activation, % at 3 µM; 360,000 compounds, 0.99% hits;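 active = activation above the mean activation of all test compounds in the run plus 3 SD, cut at about 38% in these data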
Target sequence (Q96RJ0 whole entry, looked up): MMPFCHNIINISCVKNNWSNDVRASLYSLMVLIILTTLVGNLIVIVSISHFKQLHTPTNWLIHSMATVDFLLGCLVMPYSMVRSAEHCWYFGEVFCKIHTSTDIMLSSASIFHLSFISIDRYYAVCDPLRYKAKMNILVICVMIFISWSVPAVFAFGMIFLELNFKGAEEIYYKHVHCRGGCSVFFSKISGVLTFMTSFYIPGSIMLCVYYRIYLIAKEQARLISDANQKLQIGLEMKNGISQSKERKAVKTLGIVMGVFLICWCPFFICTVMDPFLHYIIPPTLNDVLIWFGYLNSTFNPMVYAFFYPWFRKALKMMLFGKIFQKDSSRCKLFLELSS
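test system = CHO RD-HGA16 cells carrying human TAAR1 plus Gα16 | schedule = 17-24 h seeding, 75 min 37 °C dye, 30 min RT | compound dosing = 3 µM single concentration | control set = DMSO and PEA EC100 | replicates = n 1 | signal = Fluo-8 fluorescence, 5 s baseline then 140 s kinetic read | measure = percent activation vs PEA EC100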
CRFBP-R2 block: CRF-BP/CRF-R2 complex antagonism; AID 588475; inhibition, % at 11.8 µM; 350,000 compounds, 0.59% hits; HEK293 CRF-R2/CRF-BP, CRF-induced calcium fluorescence;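 active = inhibition of the ligand-induced calcium signal above about 50% at the single tested concentration, limit read from the data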
TMEM16A act: activates or potentiates the mouse TMEM16A chloride channel; 340,000 compounds, 0.3% hits; HEK293 TMEM16A/YFP-H148Q/I152L, iodide quench fluorescence; stronger effect = lower value; AID 623877; B-score at 10 µM;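 active = fluorescence-ratio B-score plate-corrected deviation score at least 3 library SD below zero, with starting fluorescence score within 5 deviations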;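 note: channel opened by trigger with iodide after compound preincubation; score built on the fluorescence ratio of max minus min over baseline; more negative score means more quench and so TMEM16A activation or potentiation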
TAAR1 antag: human TAAR1 antagonism; Q96RJ0; inhibition, % at 3 µM; AID 624466; CHO RD-HGA16 TAAR1, Fluo-8 calcium fluorescence, antagonist; 360,000 compounds, 1.5% hits;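 active = inhibition above a per-plate cutoff, the mean inhibition of test compounds on that plate plus 3 SD, cut at about 49% in these data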;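 note: 0% = DMSO plus EC80 beta-PEA response and 100% = DMSO alone without agonist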
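Assay system: RD-HGA16 CHO cells with stable hTAAR1 and Gα16 / Reagent: EC80 β-phenethylamine stimulus / Doses: 3 µM, single point / Timing: dye loading 75 min at 37 °C, then 30 min room temperature / Measured by: Fluo-8 intracellular calcium dye fluorescence, real-time kinetic reads / Controls: vehicle wells and EC80 agonist wells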
TMEM16A reconf: TMEM16A (mouse) chloride channel inhibition, re-confirmation | inhibition, % at 10 µM | HEK293 TMEM16A/YFP-H148Q, iodide quench fluorescence; ionomycin added to raise cell calcium | shares compounds with ANO1 block | 2,300 compounds, 39% hits;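 active = mean duplicate percent inhibition, scaled so buffer wells are 0 and the reference blocker 100, over three buffer SD above buffer mean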
TMEM16A Ca cntr: alters calcium mobilization in TMEM16A HEK293 cells, counter-screen | calcium response (% of ionomycin), % at 10 µM | 2,300 compounds, 2% hits | shares compounds with ANO1 block | TMEM16A/YFP HEK293, Fluo4 calcium mobilization;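 active = duplicate-averaged calcium signal over 20% of the ionomycin maximum, relative to buffer baseline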;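 note: each well's signal is peak minus trough fluorescence divided by its pre-addition baseline; 0% = buffer wells and 100% = ionomycin wells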
YFP-HEK293 quench: parental YFP-HEK293 iodide quench counter-screen activity. shares compounds with ANO1 block. AID 652233. 2,300 tested, under 10 active. ionomycin. YFP ratio F(max-min)/F0 at 10 µM;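 active = yellow fluorescent protein signal ratio exceeding the buffer control mean by over 5 SD of those controls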;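 note: ratio is mean of duplicate wells from kinetic YFP trace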
ClC-1 inh: rat ClC-1 inhibition, TMEM16A specificity screen | shares compounds with ANO1 block | CHO ClC-1-YFP, iodide influx fluorescence quench; iodide control reads 0, buffer control 100 | ratio percent, % at 10 µM | 2,300 tested, under 10 active;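 active = duplicate-mean ratio percent above the mean of iodide-only control wells, which defines zero, plus 5 of their SD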;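 note: higher percent means stronger block of ClC-1 iodide influx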
Starred values were filed as active, the others as inactive; i = inactive; · = no result shown.

SMILES	ANO1 block	CRFBP-R2 agonist	TAAR1 agonist	CRFBP-R2 block	TMEM16A act	TAAR1 antag	TMEM16A reconf	TMEM16A Ca cntr	YFP-HEK293 quench	ClC-1 inh
O=S1(=O)CC/C(=N\O)c2ccccc21	25*	3	5	4	i	1	i	i	-1.2	-4
Cc1ccc(N2CCCC2=O)cc1S(=O)(=O)N1CCOCC1	i	2	4	9	i	-9	·	·	·	·
C[C@@H]1CN([C@@H](C)CO)C(=O)CCCn2nncc2CO[C@@H]1CN(C)C(=O)Nc1ccccc1C(F)(F)F	·	0	3	-9	·	-27	·	·	·	·
COc1ccc(NC(=S)N2CCN(C(=O)c3ccco3)CC2)cc1OC	i	-1	7	5	i	-14	·	·	·	·
Cc1ccccc1NC(=O)CCCSc1nc2ccccc2s1	100*	2	2	0	i	27	i	i	-0.85	-12
O=C(O)c1ccc(CS(=O)(=O)c2c(Cl)cccc2Cl)o1	i	-4	4	10	i	-13	·	·	·	·
COc1ccc2cc3cc(C(=O)N4CCN(Cc5ccc6c(c5)OCO6)CC4)oc3nc2c1	25*	2	9	5	i	24	i	i	-1.1	-4
CCOC(=O)C1=C(N)Oc2cc(O)ccc2C1c1cccnc1 (stereo not given)	100*	-3	5	0	i	-9	30%*	i	-1.2	-10
Cc1cccc(NC(=O)c2ccc(C(=O)c3ccccc3)cc2)n1	100*	1	3	-7	i	38	47%*	i	-0.95	-18
O=C(CSc1nc2ncc(Br)cc2[nH]1)Nc1ccccc1-c1ccccc1	100*	1	20	-16	i	-25	i	i	-0.96	-4
O=c1oc2ccccc2cc1-c1nc2c(s1)CCCC2	25*	-5	8	10	i	9	i	i	-1.3	-8
Cc1cccc(OCCSc2nc3ncnc(N)c3[nH]2)c1	i	-1	2	48	i	10	·	·	·	·
O=c1[nH][nH]c(C(F)(F)F)c1C=NCc1ccc(Cl)cc1	i	-1	24	-12	i	9	·	·	·	·
COc1ccc(C2C(C(=O)N3CCN(c4ccccc4)CC3)c3ccccc3C(=O)N2C)cc1OC (stereo not given)	100*	1	6	-13	i	-6	i	i	-1.1	-30
CC(C)(C)C(=O)Nc1nnc(SCC(=O)NC2CCCC2)s1	i	-1	1	-13	i	7	·	·	·	·
CC1(C)NC(=O)N(CN2C(=O)NC(C)(C)C2=O)C1=O	i	0	4	16	i	11	i	i	-1.1	2
COc1cc(CC(=O)Nc2c(-c3ccccc3)[nH][nH]c2=O)cc(OC)c1	·	·	0	·	·	6	·	·	·	·
c1ccc(-c2cc3c(N4CCN(c5ccccc5)CC4)ncnc3s2)cc1	i	1	2	-18	i	32	·	·	·	·
O=C(NCC(O)c1ccccc1)c1ccc(Cl)c(S(=O)(=O)N2CCCCC2)c1 (stereo not given)	25*	-1	9	4	i	19	i	i	-0.88	-12
O=C(OCC(=O)N1CCCCCC1)c1ccc([N+](=O)[O-])cc1Cl	i	1	7	-1	i	3	·	·	·	·
CC1c2cc3c(cc2CCN1C(=O)c1ccc(Cl)cc1)OCCCO3 (stereo not given)	25*	-2	3	-13	i	-30	i	i	-1	-9
Cc1ccc(N/C(N)=N/c2nc(C)cc(N3CCCCC3)n2)c(C)c1	100*	8	22	-44	-6.3*	24	62%*	i	-0.92	-29
C=CCc1ccccc1Oc1cc(OC)nc(N)n1	·	-1	2	2	i	-2	·	·	·	·
N#CC1=C(SCC(=O)NC2CC2)NC(=O)C(C#N)C12CCCCC2 (stereo not given)	i	-2	12	4	i	13	·	·	·	·
Cc1ccc2[nH]c3c(N4CCc5ccccc5C4)ncnc3c2c1	25*	3	13	-8	i	36	30%*	i	-0.91	-25
SMILES	ANO1 block	CRFBP-R2 agonist	TAAR1 agonist	CRFBP-R2 block	TMEM16A act	TAAR1 antag	TMEM16A reconf	TMEM16A Ca cntr	YFP-HEK293 quench	ClC-1 inh
COc1ccc(CCN2CC(C(=O)N3CCSCC3)CCC2=O)cc1 (stereo not given)	i	1	1	-3	i	-10	·	·	·	·
CC(=O)c1cn(CC(=O)Nc2ccccc2Cl)c2ccccc12	i	-2	5	1	i	-14	·	·	·	·
Cc1nc(CN(C)C(=O)c2cc(COc3ccc4ncccc4c3)on2)cs1	100*	2	9	-4	i	12	18%*	i	-1	-25
Nn1c(SCC(=O)Nc2ccc(OC(F)F)cc2)nnc1-c1ccco1	i	0	3	-4	i	2	·	·	·	·
Cc1ccc(C)c(N2CCN(C(=O)COc3cc(=O)n(C)c4ccccc34)CC2)c1	i	0	10	3	i	24	·	·	·	·
O=C(CCNS(=O)(=O)c1ccc(OC(F)(F)F)cc1)N1CCN(C/C=C/c2ccccc2)CC1	25*	0	6	-12	i	5	i	i	-1.1	-4
Cc1[nH]c(N=Nc2ccccc2)nc1N=Nc1ccccc1	100*	2	0	16	i	12	i	i	-1	-8
COc1ccc(-c2c(C#Cc3ccsc3)c3cc(-c4ccc5[nH]ccc5c4)ccc3n2C)cc1	·	-1	1	1	i	14	·	·	·	·
CCN(CC)S(=O)(=O)c1ccc(-c2nnc(SCC(=O)Nc3cc(OC)cc(OC)c3)o2)cc1	100*	0	16	-14	i	28	i	i	-1.4	4
